Test results from ChEMBL document CHEMBL1135980, “Novel angular benzophenazines: dual topoisomerase I and topoisomerase II inhibitors as potential anticancer agents” (J Med Chem, 2002).

Assays:
NCI-H69 [1] = test: Rf is the resistance factor and is the ratio of the IC50 on the resistant cell line over the IC50 on the parental H69/P cell line; format: functional, Homo sapiens
Procedure, shortened: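 Resistance factor computed as IC50 in H69/LX4 (Pgp-overexpressing) divided by IC50 in H69/P. Both IC50s come from a 5-6 day Alamar Blue proliferation assay.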

NCI-H69 [2] = test: Cytotoxicity measured using the drug resistant, P-glycoprotein (Pgp) expressing human small cell lung carcinoma cell line H69/LX4; format: functional, cell-based
Procedure, shortened: (§1)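 H69/P (parental) or H69/LX4 (P-glycoprotein-overexpressing) human SCLC cells; compound added, then 5-6 days incubation; proliferation read with Alamar Blue.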

NCI-H69 [3] = test: Cytotoxicity measured using the H69 parental (H69/P) human small cell lung carcinoma cell line; format: functional, cell-based; procedure, shortened: as §1

Compound | Rf (NCI-H69 [1]) | IC50 (NCI-H69 [2]) | IC50 (NCI-H69 [3])
CCN(CC)CCNC(=O)c1cccc2nc3ccc4c(OC)cccc4c3nc12 | 2.4 | 1000 nM | 412 nM
CN(C)CCNC(=O)c1cccc2nc3ccc4c(Br)cccc4c3nc12 | 2.2 | 171 nM | 77 nM
CN(C)CCNC(=O)c1cccc2nc3ccc4c(C(=O)O)cccc4c3nc12 |  | > 5000 nM | > 5000 nM
COc1cccc2c1ccc1nc3cccc(C(=O)NC(Cc4ccccc4)CN(C)C)c3nc12 (stereo not drawn) | 1.1 | 513 nM | 478 nM
CN(C)CCNC(=O)c1cccc2nc3ccc4c(Cl)cccc4c3nc12 | 1.4 | 159 nM | 117 nM
CN(C)CCNC(=O)c1cccc2nc3ccc4c(OCCN5CCOCC5)cccc4c3nc12 | 2.4 | 236 nM | 99 nM
CCOc1cccc2c1ccc1nc3cccc(C(=O)NCCN(C)C)c3nc12 | 3.7 | 182 nM | 49 nM
COc1cccc2c1ccc1nc3cccc(C(=O)NC(CN(C)C)C(C)C)c3nc12 (stereo not drawn) | 0.7 | 25 nM | 35 nM
CC(C)Oc1cccc2c1ccc1nc3cccc(C(=O)NCCN(C)C)c3nc12 | 2.1 | 874 nM | 420 nM
CN(C)CCNC(=O)c1cccc2nc3ccc4c(OCC(=O)O)cccc4c3nc12 | >1.3 | > 5000 nM | 3840 nM
CN(C)CCNC(=O)c1cccc2nc3ccc4cc([N+](=O)[O-])ccc4c3nc12 | 1.4 | 69 nM | 49 nM
COCCOc1cccc2c1ccc1nc3cccc(C(=O)NCCN(C)C)c3nc12 | 1.4 | 124 nM | 90 nM
CN(C)CCNC(=O)c1cccc2nc3ccc4c(OCCO)cccc4c3nc12 | 0.8 | 235 nM | 303 nM
CN(C)CCNC(=O)c1cccc2nc3ccc4c(CO)cccc4c3nc12 | 3.6 | 423 nM | 117 nM
COc1cccc2c1ccc1nc3cccc(C(=O)NCC(C)N(C)C)c3nc12 (stereo not drawn) | 1.2 | 126 nM | 101 nM
COc1cccc2c1ccc1nc3cccc(C(=O)NC(C)CN(C)C)c3nc12 (stereo not drawn) | 1.4 | 44 nM | 30 nM
COc1cccc2c1ccc1nc3cccc(C(=O)NC(CN(C)C)C(=O)O)c3nc12 (stereo not drawn) | >23 | > 5000 nM | 211 nM
COc1cccc2c1ccc1nc3cccc(C(=O)NCC(CN(C)C)N(C)C)c3nc12 (stereo not drawn) | 3.8 | 480 nM | 126 nM
CC(=O)Nc1cccc2c1ccc1nc3cccc(C(=O)NCCN(C)C)c3nc12 | >10.7 | > 5000 nM | 468 nM
CSc1cccc2c1ccc1nc3cccc(C(=O)NCCN(C)C)c3nc12 | 0.8 | 94 nM | 121 nM
COc1cc(C(=O)NCCN(C)C)c2nc3c(ccc4c(OC)cccc43)nc2c1 | 1.3 | 25 nM | 19 nM
COc1cccc2c1ccc1nc3cc(Br)cc(C(=O)NCCN(C)C)c3nc12 | 0.6 | 100 nM | 159 nM
CC(=O)Oc1cccc2c1ccc1nc3cccc(C(=O)NCCN(C)C)c3nc12 | 2.8 | 67 nM | 24 nM
COC(=O)c1cccc2c1ccc1nc3cccc(C(=O)NCCN(C)C)c3nc12 | 0.9 | 91 nM | 103 nM
CCC(CN(C)C)NC(=O)c1cccc2nc3ccc4c(OC)cccc4c3nc12 (stereo not drawn) | 1.1 | 118 nM | 107 nM
COc1cccc2c1ccc1nc3cccc(C(=O)N[C@@H](C)CN(C)C)c3nc12 | 1.3 | 121 nM | 96 nM
COc1cccc2c1ccc1nc3ccc(O)c(C(=O)NCCN(C)C)c3nc12 | 1 | 107 nM | 103 nM

Compound | Rf (NCI-H69 [1]) | IC50 (NCI-H69 [2]) | IC50 (NCI-H69 [3])
COc1cccc2c1ccc1nc3cc(Cl)cc(C(=O)NCCN(C)C)c3nc12 | 1 | 21 nM | 20 nM
COc1ccc2nc3ccc4c(OC)cccc4c3nc2c1C(=O)NCCN(C)C | 1.4 | 3620 nM | 2640 nM
COc1cccc2c1ccc1nc3cccc(C(=O)NCCN4CCOCC4)c3nc12 | 1.7 | 1000 nM | 597 nM
COc1cccc2c1ccc1nc3cccc(C(=O)NC(CCO)CN(C)C)c3nc12 (stereo not drawn) | 1.1 | 28 nM | 26 nM
CN(C)CCNC(=O)c1cccc2nc3ccc4c(N)cccc4c3nc12 | 1.7 | 193 nM | 111 nM
COc1cccc2c1ccc1nc3cccc(C(=O)NCCN4CCCC4)c3nc12 | 1.9 | 77 nM | 40 nM
CN(C)CCNC(=O)c1c(O)ccc2nc3ccc4c(O)cccc4c3nc12 | 1.3 | 25 nM | 19 nM
CN(C)CCNC(=O)c1cccc2nc3ccc4c(OCCCC#N)cccc4c3nc12 | 1.5 | 58 nM | 39 nM
COc1cccc2c1ccc1nc3cccc(C(=O)NCCCN(C)C)c3nc12 | 1.3 | 597 nM | 470 nM
CC(=O)COc1cccc2c1ccc1nc3cccc(C(=O)NCCN(C)C)c3nc12 | 3.1 | 138 nM | 45 nM
CN(C)CCNC(=O)c1cccc2nc3ccc4c(F)cccc4c3nc12 | 0.7 | 78 nM | 111 nM
CNS(=O)(=O)c1cccc2c1ccc1nc3cccc(C(=O)NCCN(C)C)c3nc12 | >7.8 | > 5000 nM | 638 nM
COc1cccc2c1ccc1nc3cccc(C(=O)N[C@@H](CN(C)C)[C@H](C)O)c3nc12 | 1 | 19 nM | 19 nM
COc1ccc2c(ccc3nc4cccc(C(=O)NCCN(C)C)c4nc32)c1OC | 1.8 | 804 nM | 436 nM
CNc1ccc2nc3ccc4c(OC)cccc4c3nc2c1C(=O)NCCN(C)C | 1.1 | 143 nM | 127 nM
C#CCOc1cccc2c1ccc1nc3cccc(C(=O)NCCN(C)C)c3nc12 | 1.5 | 61 nM | 40 nM
CN(C)CCNC(=O)c1cccc2nc3ccc4c(NS(C)(=O)=O)cccc4c3nc12 | 2.3 | 4990 nM | 2130 nM
CN(C)CCNC(=O)c1cccc2nc3ccc4c(S(C)(=O)=O)cccc4c3nc12 | 2.8 | 3810 nM | 1360 nM
COc1cccc2c1ccc1nc3cccc(C(=O)N[C@H](CO)CN(C)C)c3nc12 | 1.2 | 25 nM | 20 nM
CN(C)CCNC(=O)c1cccc2nc3ccc4c(OCC#N)cccc4c3nc12 | 0.9 | 24 nM | 28 nM
COc1cccc2c1ccc1nc3cccc(C(=O)NCC(O)CN)c3nc12 (stereo not drawn) | >9.7 | > 5000 nM | 515 nM
COc1cccc2c1ccc1nc3cccc(C(=O)N[C@@H](CN(C)C)C(C)C)c3nc12 | 1 | 20 nM | 21 nM
CN(C)CCNC(=O)c1cccc2nc3ccc4c(C#N)cccc4c3nc12 | 1.5 | 147 nM | 101 nM
COc1ccc2ccc3nc4cccc(C(=O)NCCN(C)C)c4nc3c2c1 | 1 | 112 nM | 110 nM
COc1cccc2c1ccc1nc3cccc(C(=O)NCCN(CCO)CCO)c3nc12 | 5.5 | 3380 nM | 614 nM
COc1cccc2c1ccc1nc3cccc(C(=O)NC(C)(C)CN(C)C)c3nc12 | 1.5 | 642 nM | 435 nM
